44 molecules from ChEMBL document CHEMBL3286200, “Design and green synthesis of 2-(diarylalkyl)aminobenzothiazole derivatives and their dual activities as angiotensin converting enzyme inhibitors and calcium channel blockers” (Eur J Med Chem, 2014) can be followed below.

Activity calls are given as the source filed them. The rule behind the calls is not given here.

Experiment [1] is filed under the species Rattus norvegicus. In words: (§1) Inhibition of voltage-dependent calcium channel in Sprague-Dawley rat thoracic aorta assessed as inhibition of CaCl2-induced contraction by isometric force transducer. Format: tissue-based. In a few lines:
(§2)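 Rat aortic rings held at 37 °C in 25 mL oxygenated KHB in an organ bath, under 1 g resting tension, equilibrated about 30 min. Isometric tension recorded by force transducer. Initial contraction with phenylephrine 1 mM, buffer changed every 15 min. After preincubation with test agent, a cumulative calcium concentration-response curve (10^-3 to 10^-1 M) was recorded.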

In experiment [2] the target is T1, Angiotensin-converting enzyme (Oryctolagus cuniculus, UniProt P12822).
T1 sequence (P12822 whole entry): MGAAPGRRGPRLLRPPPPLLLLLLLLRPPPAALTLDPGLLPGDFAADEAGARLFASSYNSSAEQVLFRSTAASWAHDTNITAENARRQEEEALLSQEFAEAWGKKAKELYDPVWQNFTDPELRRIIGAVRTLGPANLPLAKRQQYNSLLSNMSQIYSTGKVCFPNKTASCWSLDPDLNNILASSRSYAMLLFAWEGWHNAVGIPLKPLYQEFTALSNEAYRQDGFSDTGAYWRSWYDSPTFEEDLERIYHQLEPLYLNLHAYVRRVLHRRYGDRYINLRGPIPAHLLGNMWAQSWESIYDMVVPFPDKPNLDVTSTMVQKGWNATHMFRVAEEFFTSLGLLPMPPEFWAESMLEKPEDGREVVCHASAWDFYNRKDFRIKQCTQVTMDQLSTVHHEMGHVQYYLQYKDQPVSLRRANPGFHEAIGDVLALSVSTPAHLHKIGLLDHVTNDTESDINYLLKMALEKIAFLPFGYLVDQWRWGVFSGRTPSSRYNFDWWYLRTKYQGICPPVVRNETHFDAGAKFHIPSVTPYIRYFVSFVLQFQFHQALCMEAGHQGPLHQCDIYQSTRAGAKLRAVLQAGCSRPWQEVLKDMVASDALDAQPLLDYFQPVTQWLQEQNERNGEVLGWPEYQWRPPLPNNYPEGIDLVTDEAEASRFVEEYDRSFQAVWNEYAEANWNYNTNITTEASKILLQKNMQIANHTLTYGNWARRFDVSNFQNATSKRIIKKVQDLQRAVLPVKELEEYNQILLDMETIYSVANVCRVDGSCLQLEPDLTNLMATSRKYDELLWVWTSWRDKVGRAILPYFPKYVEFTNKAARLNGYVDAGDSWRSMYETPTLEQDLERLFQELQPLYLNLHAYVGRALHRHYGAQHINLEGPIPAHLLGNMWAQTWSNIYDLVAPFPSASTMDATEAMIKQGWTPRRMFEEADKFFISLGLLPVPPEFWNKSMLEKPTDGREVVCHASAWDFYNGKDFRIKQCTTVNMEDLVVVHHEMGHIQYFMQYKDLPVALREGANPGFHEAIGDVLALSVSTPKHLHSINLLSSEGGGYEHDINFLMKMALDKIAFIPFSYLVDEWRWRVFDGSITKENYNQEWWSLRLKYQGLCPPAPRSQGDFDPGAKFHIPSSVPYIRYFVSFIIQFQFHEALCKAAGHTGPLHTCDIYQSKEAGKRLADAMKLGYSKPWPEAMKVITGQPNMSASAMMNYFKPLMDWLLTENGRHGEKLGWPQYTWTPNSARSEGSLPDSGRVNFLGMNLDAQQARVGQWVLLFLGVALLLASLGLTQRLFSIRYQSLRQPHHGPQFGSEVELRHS
The experiment can be described thus: Inhibition of rabbit lung ACE assessed as inhibition of hippuryl-histidyl-leucine substrate hydrolysis pretreated for 10 mins followed by addition of 5 mM HHL substrate for 30 mins measured as hippuric acid release. A digest of the protocol:
(§3)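 Reaction started with […] of 5 mM HHL; released hippuric acid read as yellow colour at 410 nm. Inhibition% = 100 − (T/C)×100; IC50 from percentage-inhibition versus concentration curves.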

Experiment [3] is described as follows: as §1. Format: tissue-based. A digest of the protocol:
as §2

In experiment [4] the target is T2, Angiotensin-converting enzyme (Oryctolagus cuniculus) (UniProt P12822).
T2 sequence (whole entry): T1 sequence (P12822 whole entry)
The experiment can be described thus: Inhibition of rabbit lung ACE assessed as inhibition of hippuryl-histidyl-leucine substrate hydrolysis at 1 uM pretreated for 10 mins followed by addition of 5 mM HHL substrate for 30 mins measured as hippuric acid release. A digest of the protocol:
as §3

For experiment [5], the species on record is Rattus norvegicus. The experiment can be described thus: Inhibition of voltage-dependent calcium channel in Sprague-Dawley rat thoracic aorta assessed as inhibition of CaCl2-induced contraction at […] by isometric force transducer. Format: tissue-based. A digest of the protocol: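 Isolated rat aortic rings hung on steel hooks in a water-jacketed organ bath of oxygenated KHB at 37 °C. Resting tension 1 g, equilibration about 30 min. Rings precontracted with […], with buffer changed every 15 min. Tissue preincubated with test agent, then cumulative calcium concentration–response curve (10^-3 to 10^-1 M) recorded as isometric tension.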

The inhibition is the share of the control response that was lost under treatment. Regarding `Oc1ccc2ccccc2c1C(Nc1nc2ccccc2s1)c1ccc(Cl)cc1Cl` (stereo not given), the inhibition entry in experiment [1] was “Dose-dependent effect”.

For `Oc1ccc2ccccc2c1C(Nc1nc2ccccc2s1)c1ccc(F)c(F)c1` (stereo not given), the inhibition result in experiment [1] is “Dose-dependent effect”.

Take `Oc1ccc2ccccc2c1C(Nc1nc2c(Cl)cccc2s1)c1ccc(Br)cc1` (stereo not given): in experiment [1], the inhibition result is “Dose-dependent effect”.

Take `Oc1ccc2ccccc2c1C(Nc1nc2ccccc2s1)c1ccc(Cl)c(Cl)c1` (stereo not given): in experiment [1], the inhibition result was “Dose-dependent effect”.

For the molecule `COc1ccc(C(Nc2nc3ccccc3s2)c2c(O)ccc3ccccc23)c(OC)c1` (stereo not given), in experiment [1], the inhibition entry is “Dose-dependent effect”.

For `Oc1ccc2ccccc2c1C(Nc1nc2ccccc2s1)c1cccc(F)c1` (stereo not given), the inhibition result in experiment [1] was “Dose-dependent effect”.

Turning to `Cc1ccc(C(Nc2nc3ccc(Cl)cc3s2)c2c(O)ccc3ccccc23)cc1` (stereo not given), in experiment [1], the inhibition entry was “Dose-dependent effect”.

As for `N#Cc1ccc(C(Nc2nc3ccccc3s2)c2c(O)ccc3ccccc23)cc1` (stereo not given), the inhibition entry in experiment [1] is “Dose-dependent effect”.

In the case of `Cc1ccc(C(Nc2nc3c(Cl)cccc3s2)c2c(O)ccc3ccccc23)cc1` (stereo not given), the inhibition entry in experiment [1] was “Dose-dependent effect”.

As for `Oc1ccc2ccccc2c1C(Nc1nc2ccccc2s1)c1cccc(Br)c1` (stereo not given), the inhibition result in experiment [1] was “Dose-dependent effect”.

On to `COc1ccc(C(Nc2nc3ccccc3s2)c2c(O)ccc3ccccc23)cc1OC` (stereo not given), for which, in experiment [1], the inhibition entry was “Dose-dependent effect”.

One may read the IC50 as the midpoint of a concentration-inhibition curve. As for `COc1ccc(C(Nc2nc3ccccc3s2)c2c(O)ccc3ccccc23)cc1` (stereo not given), the IC50 in experiment [2] turned out to be 0.837 µM; in experiment [3] it was 3 µM. Further, the inhibition entry was “Dose-dependent effect” in experiment [1] and 61.8% in experiment [4].

Regarding `Cc1cccc2sc(NC(c3ccc(Cl)c(Cl)c3)c3c(O)ccc4ccccc34)nc12` (stereo not given), in experiment [1], the inhibition result was “Dose-dependent effect”.

Regarding `COC(=O)C1=C(C)NC(C)=C(C(=O)OC)C1c1ccccc1[N+](=O)[O-]`, the inhibition result in experiment [5] was “Active”.

For `Oc1ccc2ccccc2c1C(Nc1nc2ccccc2s1)c1ccc2ccccc2c1` (stereo not given), in experiment [1], the inhibition entry was “Dose-dependent effect”.

Turning to `Oc1ccc2ccccc2c1C(Nc1nc2ccccc2s1)c1cccc(Oc2ccccc2)c1` (stereo not given), in experiment [1], the inhibition entry is “Dose-dependent effect”.

Take `Oc1ccc2ccccc2c1C(Nc1nc2ccccc2s1)c1cccc(Cl)c1` (stereo not given): the inhibition entry in experiment [1] is “Dose-dependent effect”.

Turning to `Oc1ccc2ccccc2c1C(Nc1nc2ccccc2s1)c1cc(F)ccc1Br` (stereo not given), the inhibition result in experiment [1] is “Dose-dependent effect”.

Turning to `Oc1ccc2ccccc2c1C(Nc1nc2c(Cl)cccc2s1)c1ccc2ccccc2c1` (stereo not given), in experiment [1], the inhibition result is “Dose-dependent effect”.

Regarding `Cc1ccc(C(Nc2nc3ccccc3s2)c2c(O)ccc3ccccc23)cc1` (stereo not given), the inhibition entry in experiment [1] is “Dose-dependent effect”.

With `Oc1ccc2ccccc2c1C(Nc1nc2ccccc2s1)c1cccc(Cl)c1Cl` (stereo not given), the inhibition result in experiment [1] is “Dose-dependent effect”.

Take `Oc1ccc2ccccc2c1C(Nc1nc2ccccc2s1)c1ccc(C(F)(F)F)cc1` (stereo not given): in experiment [1], the inhibition result was “Dose-dependent effect”.

As to `Oc1ccc2ccccc2c1C(Nc1nc2ccccc2s1)c1ccccc1Cl` (stereo not given), the inhibition result in experiment [1] was “Dose-dependent effect”.

For `Oc1ccc2ccccc2c1C(Nc1nc2c(Cl)cccc2s1)c1ccc(Cl)c(Cl)c1` (stereo not given), the inhibition entry in experiment [1] is “Dose-dependent effect”.

With `CC(c1ccccc1)C(Nc1nc2ccccc2s1)c1c(O)ccc2ccccc12` (stereo not given), the inhibition entry in experiment [1] was “Dose-dependent effect”.

As to `Oc1ccc2ccccc2c1C(Nc1nc2c(Cl)cccc2s1)c1ccccc1` (stereo not given), in experiment [1], the inhibition entry was “Dose-dependent effect”.

In the case of `CN(C)c1ccc(C(Nc2nc3ccccc3s2)c2c(O)ccc3ccccc23)cc1` (stereo not given), the inhibition result in experiment [1] is “Dose-dependent effect”.

For `Oc1ccc2ccccc2c1C(Nc1nc2ccccc2s1)c1ccc(F)cc1` (stereo not given), in experiment [1], the inhibition entry was “Dose-dependent effect”.

As to `Oc1ccc2ccccc2c1C(Nc1nc2c(Cl)cccc2s1)c1ccc(Cl)cc1Cl` (stereo not given), the inhibition entry in experiment [1] is “Dose-dependent effect”.

Take `COc1cc(C(Nc2nc3ccccc3s2)c2c(O)ccc3ccccc23)cc(OC)c1OC` (stereo not given): the inhibition entry in experiment [1] was “Dose-dependent effect”.

Regarding `Oc1ccc2ccccc2c1C(Nc1nc2ccccc2s1)c1ccc(Cl)cc1` (stereo not given), the inhibition entry in experiment [1] was “Dose-dependent effect”.

For the molecule `Oc1ccc2ccccc2c1C(Nc1nc2c(Cl)cccc2s1)c1cccc(Cl)c1` (stereo not given), the inhibition entry in experiment [1] was “Dose-dependent effect”.

As to `Oc1ccc2ccccc2c1C(Nc1nc2c(Cl)cccc2s1)c1ccc(F)cc1` (stereo not given), the inhibition entry in experiment [1] is “Dose-dependent effect”.

For `CC(C)c1ccc(C(Nc2nc3ccccc3s2)c2c(O)ccc3ccccc23)cc1` (stereo not given), in experiment [1], the inhibition result is “Dose-dependent effect”.

Consider `COc1cc(C(Nc2nc3c(Cl)cccc3s2)c2c(O)ccc3ccccc23)cc(OC)c1OC` (stereo not given), for which the inhibition result in experiment [1] is “Dose-dependent effect”.

As to `Oc1ccc2ccccc2c1C(Nc1nc2ccc(Cl)cc2s1)c1ccc(Br)cc1` (stereo not given), the inhibition entry in experiment [1] is “Dose-dependent effect”.

Consider `Oc1ccc2ccccc2c1C(Nc1nc2ccccc2s1)c1ccccc1` (stereo not given), for which the inhibition entry in experiment [1] was “Dose-dependent effect”.

Consider `CN(C)c1ccc(C(Nc2nc3c(Cl)cccc3s2)c2c(O)ccc3ccccc23)cc1` (stereo not given), for which the inhibition entry in experiment [1] is “Dose-dependent effect”.

Take `O=C(/C=C/c1ccc(O)c(O)c1)c1ccc(O)cc1O` [BUTEIN]: the IC50 in experiment [2] turned out to be 730 µM.

`Oc1ccc2ccccc2c1C(Nc1nc2ccc(Cl)cc2s1)c1ccc(Cl)c(Cl)c1` (stereo not given): the inhibition result in experiment [1] was “Dose-dependent effect”.

Turning to `Oc1ccc2ccccc2c1C(Nc1nc2ccc(Cl)cc2s1)c1ccccc1` (stereo not given), the inhibition entry in experiment [1] was “Dose-dependent effect”.

`Oc1ccc2ccccc2c1C(Nc1nc2c(Cl)cccc2s1)c1cccc(Oc2ccccc2)c1` (stereo not given): the inhibition entry in experiment [1] was “Dose-dependent effect”.

On to `Oc1ccc2ccccc2c1C(Nc1nc2ccccc2s1)c1ccc(Br)cc1` (stereo not given), for which the inhibition result in experiment [1] is “Dose-dependent effect”.

Regarding `COc1ccc(C(Nc2nc3c(Cl)cccc3s2)c2c(O)ccc3ccccc23)cc1` (stereo not given), the IC50 turned out to be 0.607 µM in experiment [2] and 50 µM in experiment [3]. The inhibition entry in experiment [1] was “Dose-dependent effect”; in experiment [4] it was 80.1%.
